Reference: ChEMBL document CHEMBL4138189, “Role of the Benzodioxole Group in the Interactions between the Natural Alkaloids Chelerythrine and Coptisine and the Human Telomeric G-Quadruplex DNA. A Multiapproach Investigation” (J Nat Prod, 2017)
Calls of active or inactive are those of the source. No cut-off for these calls is given here.

Assays:
Quadruplex DNA [1] = experiment: Stabilization of 5'Dabcyl/3'FAM labeled human telomeric sequence G-quadruplex DNA assessed as change in melting temperature up to 30 uM in presence of KCl by fluorescence assay; assay type: nucleic-acid assay
In short: (§1)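 Labelled telomeric DNA, 0.25 μM strand, in 10 mM LiOH, pH 7.5 (H3PO4), 50 mM KCl, with increasing ligand. Samples were heated and cooled over 25–95 °C at 0.1 °C/s, held 5 min at 30 °C, then heated to 95 °C at 1 °C/min. Fluorescence excited at 488 nm, read at 520 nm. Tm from first derivative of melting profile; at least triplicate, errors ±0.3 °C.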

Calf thymus DNA [2] = experiment: Stabilization of calf thymus DNA assessed as change in melting temperature at 5 uM by fluorescence assay; assay type: nucleic-acid assay; conditions: Bos taurus
Quadruplex DNA [3] = experiment: Stabilization of 5'Dabcyl/3'FAM labeled human telomeric sequence G-quadruplex DNA assessed as change in melting temperature at 5 uM in presence of KCl by fluorescence assay; assay type: nucleic-acid assay; in short: as §1
Quadruplex DNA [4] = experiment: Displacement of thiazole orange from telomeric 22 H1 G-quadruplex DNA (unknown origin) in presence of KCl by fluorescent intercalator displacement assay; assay type: nucleic-acid assay
In short: (§2)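 Target DNA (0.62 μM) was mixed with thiazole orange (1.24 μM) in 10 mM Tris, 50 mM KCl, pH 7.5, at 25 °C and titrated with compound. Fluorescence was excited at 501 nm and read at 520–680 nm. Displacement = 100 − (F/F0 × 100); EC50 was taken from displacement versus concentration. Each titration was run at least in triplicate.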

Quadruplex DNA [5] = experiment: Displacement of thiazole orange from wild-type telomeric 22 H2 G-quadruplex DNA (unknown origin) in presence of KCl by fluorescent intercalator displacement assay; assay type: nucleic-acid assay; in short: as §2
[6] = Selectivity ratio of EC50 for displacement of thiazole orange from wild-type telomeric 22 H2 G-quadruplex DNA (unknown origin) to EC50 for displacement of thiazole orange from telomeric 22 H1 G-quadruplex DNA (unknown origin); in short: as §2
Quadruplex DNA [7] = experiment: Binding affinity to telomeric 22 H1 G-quadruplex DNA (unknown origin) assessed as increase in positive cotton effect at 295 nm at 40 to 80 uM by electronic circular dichorism spectra analysis; assay type: nucleic-acid assay
In short: (§3)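 DNA annealed at 4 μM (strand concentration) in 10 mM Tris, 50 mM KCl, pH 7.5, with or without 40% MPD. ECD spectra were read at 230–350 nm in a 10 mm cell under Peltier temperature control, without ligand and with increasing ligand (0–80 μM). Cotton effects were converted to mean residue ellipticity.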

Quadruplex DNA [8] = experiment: Binding affinity to telomeric 22 H1 G-quadruplex DNA (unknown origin) assessed as decrease in positive cotton effect at 260 nm at 40 to 80 uM by electronic circular dichorism spectra analysis; assay type: nucleic-acid assay; in short: as §3
Quadruplex DNA [9] = experiment: Binding affinity to wild-type telomeric 22 H2 G-quadruplex DNA (unknown origin) assessed as increase in positive cotton effect at 295 nm at 40 to 80 uM in presence of KCl by electronic circular dichorism spectra analysis; assay type: nucleic-acid assay; in short: as §3
Quadruplex DNA [10] = experiment: Binding affinity to wild-type telomeric 22 H2 G-quadruplex DNA (unknown origin) assessed as decrease in positive cotton effect at 260 nm at 40 to 80 uM in presence of KCl by electronic circular dichorism spectra analysis; assay type: nucleic-acid assay; in short: as §3
Calf thymus DNA [11] = experiment: Binding affinity to calf thymus DNA up to 80 uM in presence of KCl by electronic circular dichorism spectra analysis; assay type: nucleic-acid assay; conditions: Bos taurus; in short: as §3
Calf thymus DNA [12] = experiment: Binding affinity to calf thymus DNA in presence of KCl by UV-spectra analysis; assay type: nucleic-acid assay; conditions: Bos taurus
Quadruplex DNA [13] = experiment: Binding affinity to telomeric 12 G-quadruplex DNA (unknown origin) assessed as increase in cotton effect amplitude up to 10 fold excess DNA concentration in presence of MPD by electronic circular dichorism spectra analysis; assay type: nucleic-acid assay

Compound | Activity (Quadruplex DNA [1]) | Activity (Calf thymus DNA [2]) | Activity (Quadruplex DNA [3]) | EC50 (Quadruplex DNA [4]) | EC50 (Quadruplex DNA [5]) | Ratio EC50 [6] | Activity (Quadruplex DNA [7]) | Activity (Quadruplex DNA [8]) | Activity (Quadruplex DNA [9]) | Activity (Quadruplex DNA [10]) | Activity (Calf thymus DNA [11]) | Activity (Calf thymus DNA [12]) | Activity (Quadruplex DNA [13])
c1c2c(cc3c1OCO3)-c1cc3ccc4c(c3c[n+]1CC2)OCO4 [COPTISINE] | Active | inactive | Active | 12 µM | 5.93 µM | 2 | Active | Active | Active | Active | Active | Active | Active
COc1ccc2c(c[n+](C)c3c4cc5c(cc4ccc23)OCO5)c1OC [CHELERYTHRINE] | Active | inactive | Active | 2.59 µM | 3.75 µM | 0.7 | Active | Active | Active | Active | Active | Active | 
